From ChEMBL document CHEMBL1159072, “Side chain SAR of bicyclic beta-lactamase inhibitors (BLIs). 1. Discovery of a class C BLI for combination with imipinem” (Bioorg Med Chem Lett, 2010)

Assays:
Pseudomonas aeruginosa [1] = assay: Antimicrobial activity against Pseudomonas aeruginosa CL5701 infected in mouse spleen assessed as reduction in colony forming unit at 2.5 mg/kg qid for 1 hr administered after 1.25 hrs of infusion; assay type: functional
In short: (§1)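 In vivo P. aeruginosa CL5701 infection: imipenem/cilastatin 2.5 mpk given with the BLI at 2.35 or 4.7 mpk, by 1.25 h infusion QID for 1 day. Bacterial CFU counted in the spleen and expressed as log reduction relative to imipenem/cilastatin alone.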

[2] = target: Beta-lactamase (Pseudomonas aeruginosa (strain ATCC 15692 / PAO1 / 1C / PRS 101 / LMG12228)) (UniProt P24735); assay: Inhibition of Pseudomonas aeruginosa CL5701 beta lactamase AmpC assessed as concentration required to reduce imipenem MIC
Pseudomonas aeruginosa [3] = assay: Antimicrobial activity against Pseudomonas aeruginosa CL5701 infected in mouse spleen assessed as reduction in colony forming unit at 2.35 mg/kg qid for 1 hr administered after 1.25 hrs of infusion; assay type: functional; in short: as §1
Beta-lactamase = Beta-lactamase (Pseudomonas aeruginosa (strain ATCC 15692 / PAO1 / 1C / PRS 101 / LMG12228), UniProt P24735); assay: Inhibition of Pseudomonas aeruginosa beta lactamase AmpC by spectrophotometry
In short: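 Nitrocefin hydrolysis by P. aeruginosa AmpC, enzyme and substrate in 100 mM KH2PO4 pH 7 with 0.005% BSA. Inhibitor serially diluted from DMSO and preincubated with AmpC 40 min at room temperature. Substrate then added for a further 40 min, quenched with 2.5 N acetic acid, absorbance read at 492 nm. IC50 taken from semi-log plots of inhibition versus concentration.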

Pseudomonas aeruginosa [4] = assay: Antimicrobial activity against Pseudomonas aeruginosa CL5701 infected in mouse spleen assessed as reduction in colony forming unit at 4.7 mg/kg qid for 1 hr administered after 1.25 hrs of infusion; assay type: functional; in short: as §1

Chain of Beta-lactamase (Pseudomonas aeruginosa (strain ATCC 15692 / PAO1 / 1C / PRS 101 / LMG12228)) (P24735 27-397 limits assumed): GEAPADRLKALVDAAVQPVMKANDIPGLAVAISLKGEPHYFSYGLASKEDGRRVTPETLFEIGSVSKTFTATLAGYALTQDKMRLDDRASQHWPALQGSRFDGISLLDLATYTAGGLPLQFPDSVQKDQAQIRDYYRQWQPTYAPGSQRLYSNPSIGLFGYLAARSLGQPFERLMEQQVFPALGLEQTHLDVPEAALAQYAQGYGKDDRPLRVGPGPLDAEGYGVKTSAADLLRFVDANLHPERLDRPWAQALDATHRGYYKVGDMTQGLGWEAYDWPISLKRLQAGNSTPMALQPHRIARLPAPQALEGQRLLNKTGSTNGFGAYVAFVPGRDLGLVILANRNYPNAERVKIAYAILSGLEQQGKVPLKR
Chain of Beta-lactamase (P24735 whole entry): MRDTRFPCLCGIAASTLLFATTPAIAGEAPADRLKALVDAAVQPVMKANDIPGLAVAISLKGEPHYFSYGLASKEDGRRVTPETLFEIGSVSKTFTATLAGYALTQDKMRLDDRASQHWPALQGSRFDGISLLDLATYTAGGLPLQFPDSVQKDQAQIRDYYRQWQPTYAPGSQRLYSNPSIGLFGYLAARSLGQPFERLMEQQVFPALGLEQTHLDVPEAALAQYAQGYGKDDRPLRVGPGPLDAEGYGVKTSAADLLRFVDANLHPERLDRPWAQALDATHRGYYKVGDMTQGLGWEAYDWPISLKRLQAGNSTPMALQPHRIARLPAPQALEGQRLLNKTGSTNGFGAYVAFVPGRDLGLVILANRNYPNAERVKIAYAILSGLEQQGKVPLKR

Structure (SMILES) | Activity [2] | IC50 (Beta-lactamase) | further results
O=C(N[C@H]1CCCNCC1)N1CC[C@@H]2[C@H]1C(=O)N2S(=O)(=O)O | 9.4 µM | 1 µM | log10cfu (Pseudomonas aeruginosa [1]): 4.6; log10cfu (Pseudomonas aeruginosa [3]): 4.6
O=C(NC1CCNCC1)N1CC[C@@H]2[C@H]1C(=O)N2S(=O)(=O)O | 21 µM | – | log10cfu (Pseudomonas aeruginosa [4]): 4.7
O=C(NC1CCCNCCC1)N1CC[C@@H]2[C@H]1C(=O)N2S(=O)(=O)O | 25 µM | 3.4 µM | –
O=C(N[C@@H]1CNCCOC1)N1CC[C@@H]2[C@H]1C(=O)N2S(=O)(=O)O | 25 µM | – | –
O=C(NC1CCCCNCCC1)N1CC[C@@H]2[C@H]1C(=O)N2S(=O)(=O)O (stereo in doubt; 13) [listing 1 of 2 here] | – | 4 µM | –
O=C(NC1CCCCNCCC1)N1CC[C@@H]2[C@H]1C(=O)N2S(=O)(=O)O (stereo in doubt; 14) [listing 1 of 2 here] | – | 5 µM | –
O=C(NC1CCCCNCCC1)N1CC[C@@H]2[C@H]1C(=O)N2S(=O)(=O)O (stereo in doubt; 13) [listing 2 of 2 here] | > 100 µM | – | –
O=C(N[C@H]1CCCCNC1)N1CC[C@@H]2[C@H]1C(=O)N2S(=O)(=O)O | 50 µM | 1.9 µM | –
O=C(NC1CCCCNCC1)N1CC[C@@H]2[C@H]1C(=O)N2S(=O)(=O)O (stereo in doubt; 12) | > 100 µM | – | –
O=C1NCCCC[C@@H]1NC(=O)N1CC[C@@H]2[C@H]1C(=O)N2S(=O)(=O)O | > 100 µM | 0.8 µM | –
O=C(NC1CNCCNC1)N1CC[C@@H]2[C@H]1C(=O)N2S(=O)(=O)O | 100 µM | 17 µM | –
O=C(NC1CCCCNCC1)N1CC[C@@H]2[C@H]1C(=O)N2S(=O)(=O)O (single isomer, unassigned) | 12.5 µM | – | –
O=C(N[C@@H]1CCCNCC1)N1CC[C@@H]2[C@H]1C(=O)N2S(=O)(=O)O | 25 µM | – | –
O=C(NC1CCCCNCCC1)N1CC[C@@H]2[C@H]1C(=O)N2S(=O)(=O)O (stereo in doubt; 14) [listing 2 of 2 here] | > 100 µM | – | –
O=C(NC1CCCCCC1)N1CC[C@@H]2[C@H]1C(=O)N2S(=O)(=O)O | > 100 µM | – | –
O=C(N[C@H]1CNCCOC1)N1CC[C@@H]2[C@H]1C(=O)N2S(=O)(=O)O | 50 µM | – | –
